Laboratory results reported in ChEMBL document CHEMBL3612005, “Discovery of N-aryl-naphthylamines as in vitro inhibitors of the interaction between HIV integrase and the cofactor LEDGF/p75” (Eur J Med Chem, 2015).
Calls of active or inactive are those of the source. No cut-off for these calls is given here.

How the values were obtained:
[1] = molecular target: Human immunodeficiency virus type 1 integrase (Human immunodeficiency virus 1) (UniProt Q7ZJM1); experiment: Binding affinity to His6-tagged recombinant HIV1 Integrase assessed as inhibition of protein interaction with 3xFLAG-tagged LEDGF/p75 at 100 uM preincubated for 30 mins followed by 3xFLAG-tagged LEDGF/p75 addition measured after 60 mins by AlphaScreen assay relative to control
Summary of the method: (§1)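 His6-integrase (300 nM final) preincubated with compound 30 min at 4 °C, then FLAG-LEDGF/p75 (300 nM final) added for 60 min at 4 °C; Ni-chelate donor and anti-FLAG acceptor beads (20 µg/mL each) added, 1 h at 30 °C, light-protected. Buffer: 25 mM Tris-HCl pH 7.4, 150 mM NaCl, 1 mM MgCl2, 0.01% Tween-20, 0.1% BSA. Single-point screen at 100 µM; IC50 determined where inhibition exceeded 50%.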

[2] = test system: Human immunodeficiency virus 1; experiment: Antiviral activity against HIV1 3B infected in human MT4 cells assessed as protection against virus-induced cytopathic effect by MTT assay; type: functional, organism-based; conditions: Human immunodeficiency virus 1, 3B
Summary of the method: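 MT-4 cells infected with 100–300 CCID50 of HIV-1 IIIB (virus titred in MT-4 cells) with five-fold serial dilutions of compound; protection from viral cytopathic effect read by MTT reduction to formazan, measured spectrophotometrically; EC50 = concentration giving 50% protection.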

[3] = Cytotoxicity against human MT4 cells assessed as reduction in cell viability by MTT assay; type: cell-based
Summary of the method: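 Uninfected MT-4 cells exposed to five-fold serial dilutions of compound; viability measured by MTT reduction to formazan, read spectrophotometrically; CC50 = concentration killing 50% of cells.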

[4] = molecular target: Human immunodeficiency virus type 1 integrase (Human immunodeficiency virus 1, UniProt Q7ZJM1); experiment: Binding affinity to His6-tagged recombinant HIV1 Integrase assessed as inhibition of protein interaction with 3xFLAG-tagged LEDGF/p75 preincubated for 30 mins followed by 3xFLAG-tagged LEDGF/p75 addition measured after 60 mins by AlphaScreen assay; summary of the method: as §1
[5] = species: Homo sapiens; experiment: Inhibition of FLAG-tagged GST (unknown origin) at 100 uM by emission quenching AlphaScreen assay relative to control
Summary of the method: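 Emission-quench counter-screen: FLAG-tagged GST (500 nM final) replaces integrase and LEDGF/p75, otherwise run as the AlphaScreen interaction assay (Ni-chelate donor and anti-FLAG acceptor beads, 20 µg/mL each, 1 h at 30 °C; Tris-HCl pH 7.4 buffer). Compound tested at 100 µM; percent inhibition of signal.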

Sequence of Human immunodeficiency virus type 1 integrase (Human immunodeficiency virus 1) (Q7ZJM1 as listed by the source): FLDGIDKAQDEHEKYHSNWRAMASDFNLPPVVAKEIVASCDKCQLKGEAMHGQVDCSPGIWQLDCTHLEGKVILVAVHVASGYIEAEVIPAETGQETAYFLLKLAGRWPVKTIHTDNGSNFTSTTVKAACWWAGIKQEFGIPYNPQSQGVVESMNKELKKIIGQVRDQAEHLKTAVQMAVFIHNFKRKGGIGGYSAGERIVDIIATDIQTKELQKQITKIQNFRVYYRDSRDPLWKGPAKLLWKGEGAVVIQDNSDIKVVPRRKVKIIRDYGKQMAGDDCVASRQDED
Sequence of Human immunodeficiency virus type 1 integrase (Q7ZJM1 whole entry): as the sequence (Q7ZJM1 as listed by the source) above

| Compound | inhibition [1] | EC50 [2] | CC50 [3] | IC50 [4] | inhibition [5] |
| --- | --- | --- | --- | --- | --- |
| COC(=O)c1ccc(Nc2cccc3ccccc23)cc1 | 62% | > 27.5 µM | 27.5 µM | – | – |
| O=C(O)c1ccc(Nc2ccc3ccccc3c2O)cc1 | 66% | > 23.7 µM | 23.7 µM | 70.1 µM | – |
| COc1ccccc1Nc1ccc(OC)c2ccccc12 | inactive | – | – | – | – |
| COC(=O)c1ccc(Nc2ccc3ccccc3c2OC)cc1 | inactive | – | – | – | – |
| Fc1ccc(Nc2ccc(F)c3ccccc23)cc1 | 63% | > 38.4 µM | 38.4 µM | > 100 µM | – |
| CSc1ccc(Nc2ccc(F)c3ccccc23)cc1 | inactive | – | – | – | – |
| COC(=O)c1ccccc1Nc1c(OC)ccc2ccccc12 | inactive | – | – | – | – |
| O=C(O)c1ccc(Nc2cccc3ccccc23)cc1 | 39% | – | – | – | – |
| O=C(O)c1ccc(Cn2ccc(=O)c3ccccc32)cc1 | inactive | – | – | – | – |
| COC(=O)c1cc(Nc2ccc(OC)c3ccccc23)ccc1OC | inactive | – | – | – | 92% |
| O=S(=O)(c1ccc(O)cc1)c1ccc(O)c2ccccc12 | 30% | – | – | – | – |
| COC(=O)c1ccccc1Nc1c(O)ccc2ccccc12 | 28% | – | – | – | – |
| COc1c(Nc2ccc(C(=O)O)cc2)ccc2ccccc12 | inactive | – | – | – | – |
| COc1c(Nc2ccccc2)ccc2ccccc12 | inactive | – | – | – | – |
| Oc1c(Nc2ccccc2)ccc2ccccc12 | 61% | – | – | – | – |
| O=C(O)c1ccc(Nc2ccc(O)c3ccccc23)cc1 | 95% | > 1.07 µM | 1.07 µM | 2.5 µM | 16% |
| COc1ccc(Sc2ccc(OC)c3ccccc23)cc1 | inactive | – | – | – | – |
| COC(=O)c1ccc(Nc2ccc(OC)c3ccccc23)cc1 | 59% | – | – | 34.8 µM | inactive |
| Cc1ccc(-c2c(C(OC(C)(C)C)C(=O)O)ccc3sc(C)cc23)cc1 (stereo not given) | – | 0.069 µM | 96 µM | 0.046 µM | – |

| Compound | inhibition [1] | EC50 [2] | CC50 [3] | IC50 [4] | inhibition [5] |
| --- | --- | --- | --- | --- | --- |
| COC(=O)c1ccc(Cn2ccc(=O)c3ccccc32)cc1 | 25% | – | – | – | – |
| COC(=O)c1ccc(Nc2ccc3ccccc3c2O)cc1 | 58% | – | – | – | – |
| Oc1ccc(Nc2ccc(O)c3ccccc23)cc1 | 95% | – | – | – | 84% |
| COc1ccc2ccccc2c1Nc1c(OC)ccc2ccccc12 | 100% | > 3.41 µM | 3.41 µM | 13.8 µM | 74% |
| CCOC(=O)c1cn(Cc2ccc(C(=O)OC)cc2)c2ccccc2c1=O | 60% | > 5.63 µM | 5.63 µM | > 100 µM | – |
| COc1ccc(Nc2ccc(C(=O)O)cc2)c2ccccc12 | 33% | – | – | – | – |
| COc1ccc(Nc2ccccc2)c2ccccc12 | inactive | – | – | – | – |
| O=C(O)c1ccccc1Nc1c(O)ccc2ccccc12 | 56% | – | – | – | – |
| COc1ccc(Nc2ccc(OC)c3ccccc23)cc1 | 57% | – | – | – | – |
| COc1ccc(I)cc1Nc1ccc(OC)c2ccccc12 | 61% | > 12.5 µM | 12.5 µM | 28.9 µM | – |
| O=C(O)c1ccc(Cn2cc(C(=O)O)c(=O)c3ccccc32)cc1 | 16% | – | – | – | – |
| COC(=O)c1ccc(Nc2ccc(O)c3ccccc23)cc1 | 49% | – | – | – | – |
| O=C(O)c1cc(Nc2ccc(O)c3ccccc23)ccc1O | 88% | > 126 µM | 126 µM | 19.1 µM | 52% |
| COc1ccc(S(=O)(=O)c2ccc(OC)c3ccccc23)cc1 | inactive | – | – | – | – |
| COc1c(Nc2ccc(I)cc2)ccc2ccccc12 | inactive | – | – | – | – |
| Oc1ccc(Sc2ccc(O)c3ccccc23)cc1 | 38% | – | – | – | – |
| CC(=O)c1cn(Cc2ccc(C(=O)O)cc2)c2ccccc2c1=O | inactive | – | – | – | – |
| COc1ccc(Nc2ccc(OC)c3ccccc23)cc1C(=O)O | 41% | – | – | – | – |
| COC(=O)c1ccc(Cn2cc(C(C)=O)c(=O)c3ccccc32)cc1 | 46% | – | – | – | – |
